Assays:
Type in all cases: functional
[1] = system: Human immunodeficiency virus 1; test: Antiviral activity against HIV1 isolate with RT 179E mutation relative to wild type
Procedure, shortened: (§1)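 Mutant RT clones built in pNL4-3.Luc.R−E− reporter, VSV-G-pseudotyped, single-round infection of HeLa-JC53 cells (15,000/well, MOI 0.03) with 1:4 serial compound dilutions in DMEM (phenol red-free), 2% FBS, 0.2% final DMSO; 48 h at 37°C, 5% CO2; luciferase chemiluminescence read-out. Fold change in EC50 relative to wild-type virus; mean of two tests.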

[2] = system: Human immunodeficiency virus 1; test: Antiviral activity against HIV1 isolate with RT 101P, 103N mutation relative to wild type
[3] = system: Human immunodeficiency virus 1; test: Antiviral activity against HIV1 isolate with RT 101Q, 103N mutation relative to wild type
[4] = system: Human immunodeficiency virus 1; test: Antiviral activity against HIV1 isolate with RT 103N, 188L mutation relative to wild type
[5] = system: Human immunodeficiency virus 1; test: Antiviral activity against HIV1 isolate with RT 106A mutation relative to wild type; procedure, shortened: as §1
[6] = system: Human immunodeficiency virus 1; test: Antiviral activity against HIV1 isolate with RT 106A, F227L mutation relative to wild type; procedure, shortened: as §1
[7] = system: Human immunodeficiency virus 1; test: Antiviral activity against HIV1 isolate with RT 98G, 181C mutation relative to wild type; procedure, shortened: as §1
[8] = system: Human immunodeficiency virus 1; test: Antiviral activity against HIV1 isolate with RT 103N mutation relative to wild type
[9] = system: Human immunodeficiency virus 1; test: Antiviral activity against HIV1 isolate with RT 238N mutation relative to wild type; procedure, shortened: as §1
[10] = system: Human immunodeficiency virus 1; test: Antiviral activity against HIV1 isolate with RT 179G mutation relative to wild type; procedure, shortened: as §1
[11] = system: Human immunodeficiency virus 1; test: Antiviral activity against HIV1 isolate with RT 227L mutation relative to wild type; procedure, shortened: as §1
[12] = system: Human immunodeficiency virus 1; test: Antiviral activity against HIV1 isolate with RT 103R, 179D, 188L mutation relative to wild type; procedure, shortened: as §1
[13] = system: Human immunodeficiency virus 1; test: Antiviral activity against HIV1 isolate with RT 103S, 190A mutation relative to wild type; procedure, shortened: as §1
[14] = system: Human immunodeficiency virus 1; test: Antiviral activity against HIV1 isolate with RT 181I mutation relative to wild type; procedure, shortened: as §1
[15] = system: Human immunodeficiency virus 1; test: Antiviral activity against HIV1 isolate with RT 101E, 181C, 190S mutation relative to wild type
[16] = system: Human immunodeficiency virus 1; test: Antiviral activity against HIV1 isolate with RT 101Q, 103R mutation relative to wild type
[17] = system: Human immunodeficiency virus 1; test: Antiviral activity against HIV1 isolate with RT 103R, 179D mutation relative to wild type; procedure, shortened: as §1
[18] = system: Human immunodeficiency virus 1; test: Antiviral activity against HIV1 isolate with RT 103N, 108I, 225H mutation relative to wild type
[19] = system: Human immunodeficiency virus 1; test: Antiviral activity against HIV1 isolate with RT 98G, 103N, 108I mutation relative to wild type; procedure, shortened: as §1
[20] = system: Human immunodeficiency virus 1; test: Antiviral activity against HIV1 isolate with RT 101P, 190A mutation relative to wild type
[21] = system: Human immunodeficiency virus 1; test: Antiviral activity against HIV1 isolate with RT 101R, 103N mutation relative to wild type
[22] = system: Human immunodeficiency virus 1; test: Antiviral activity against HIV1 isolate with RT 101Q, 190S mutation relative to wild type
[23] = system: Human immunodeficiency virus 1; test: Antiviral activity against HIV1 isolate with RT 98G, 190A mutation relative to wild type
Procedure, shortened: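 VSV-G-pseudotyped pNL4-3.Luc.R−E− molecular clones carrying the RT mutations, single-round infection of HeLa-JC53 cells (15,000/well) at MOI 0.03. Compounds serially diluted 1:4 in DMSO then in phenol red-free DMEM with 2% FBS, final DMSO 0.2%. Incubated 48 h at 37°C, 5% CO2. Luciferase read-out by chemiluminescence gives the EC50. Fold change is relative to wt virus, mean of two tests.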

[24] = system: Human immunodeficiency virus 1; test: Antiviral activity against HIV1 isolate with RT 101Q, 181C, 190S mutation relative to wild type
[25] = system: Human immunodeficiency virus 1; test: Antiviral activity against HIV1 isolate with RT 101E, 103N mutation relative to wild type
[26] = system: Human immunodeficiency virus 1; test: Antiviral activity against HIV1 isolate with RT 101H, 190A mutation relative to wild type
[27] = system: Human immunodeficiency virus 1; test: Antiviral activity against HIV1 isolate with RT 98G, 103N, 181C mutation relative to wild type; procedure, shortened: as §1
[28] = system: Human immunodeficiency virus 1; test: Antiviral activity against HIV1 isolate with RT 103N, 108I, 238T mutation relative to wild type
[29] = system: Human immunodeficiency virus 1; test: Antiviral activity against HIV1 isolate with RT 98G, 100I, 103N mutation relative to wild type; procedure, shortened: as §1
[30] = system: Human immunodeficiency virus 1; test: Antiviral activity against HIV1 isolate with RT 100I, 103N, 108I mutation relative to wild type
[31] = system: Human immunodeficiency virus 1; test: Antiviral activity against HIV1 isolate with RT 103N, 108I mutation relative to wild type
[32] = system: Human immunodeficiency virus 1; test: Antiviral activity against HIV1 isolate with RT 179D mutation relative to wild type; procedure, shortened: as §1
[33] = system: Human immunodeficiency virus 1; test: Antiviral activity against HIV1 isolate with RT 103N, 225H mutation relative to wild type; procedure, shortened: as §1
[34] = system: Human immunodeficiency virus 1; test: Antiviral activity against HIV1 isolate with RT 101Q mutation relative to wild type
[35] = system: Human immunodeficiency virus 1; test: Antiviral activity against HIV1 isolate with RT 101E, 190A mutation relative to wild type
[36] = system: Human immunodeficiency virus 1; test: Antiviral activity against HIV1 isolate with RT 100I, 103N mutation relative to wild type
[37] = system: Human immunodeficiency virus 1; test: Antiviral activity against HIV1 isolate with RT 181C mutation relative to wild type; procedure, shortened: as §1
[38] = system: Human immunodeficiency virus 1; test: Antiviral activity against HIV1 isolate with RT 106I mutation relative to wild type; procedure, shortened: as §1
[39] = system: Human immunodeficiency virus 1; test: Antiviral activity against HIV1 isolate with RT 190E mutation relative to wild type; procedure, shortened: as §1
[40] = system: Human immunodeficiency virus 1; test: Antiviral activity against HIV1 isolate with RT 98G, 101E, 181C, 190A mutation relative to wild type; procedure, shortened: as §1
[41] = system: Human immunodeficiency virus 1; test: Antiviral activity against HIV1 isolate with RT 101H mutation relative to wild type
[42] = system: Human immunodeficiency virus 1; test: Antiviral activity against HIV1 isolate with RT 103N, 108I, 190A mutation relative to wild type
[43] = system: Human immunodeficiency virus 1; test: Antiviral activity against HIV1 isolate with RT 108I, 181C, 190A mutation relative to wild type; procedure, shortened: as §1
[44] = system: Human immunodeficiency virus 1; test: Antiviral activity against HIV1 isolate with RT 101Q, 103N, 225H mutation relative to wild type
[45] = system: Human immunodeficiency virus 1; test: Antiviral activity against HIV1 isolate with RT 98G, 103N, 181C, 190A mutation relative to wild type; procedure, shortened: as §1
[46] = system: Human immunodeficiency virus 1; test: Antiviral activity against HIV1 isolate with RT 103N, 190S mutation relative to wild type; procedure, shortened: as §1
[47] = system: Human immunodeficiency virus 1; test: Antiviral activity against HIV1 isolate with RT 106A, 181C mutation relative to wild type; procedure, shortened: as §1
[48] = system: Human immunodeficiency virus 1; test: Antiviral activity against HIV1 isolate with RT 103S mutation relative to wild type; procedure, shortened: as §1
[49] = system: Human immunodeficiency virus 1; test: Antiviral activity against HIV1 isolate with RT 101N, 103N mutation relative to wild type
[50] = system: Human immunodeficiency virus 1; test: Antiviral activity against HIV1 isolate with RT 181V mutation relative to wild type; procedure, shortened: as §1
[51] = system: Human immunodeficiency virus 1; test: Antiviral activity against HIV1 isolate with RT 100F mutation relative to wild type
[52] = system: Human immunodeficiency virus 1; test: Antiviral activity against HIV1 isolate with RT 101E mutation relative to wild type

`Cc1ccnc2c1NC(=O)c1cccnc1N2C1CC1` [NEVIRAPINE] gave a Fold change [1] of 1.9, a Fold change [2] greater than 100 and a Fold change [3] greater than 100. It also gave a Fold change [4] greater than 100, a Fold change [5] greater than 100 and a Fold change [6] greater than 100. The Fold change [7] was greater than 100, the Fold change [8] was 51 and the Fold change [9] was 1.9. For the same compound, the Fold change [10] was 0.1, the Fold change [11] was 2.1 and the Fold change [12] was greater than 100. For the same compound, the Fold change [13] was greater than 100, the Fold change [14] was greater than 100 and the Fold change [15] was greater than 100. The Fold change [16] was 1.3, the Fold change [17] was 1.3 and the Fold change [18] was greater than 100. For the same compound, the Fold change [19] was greater than 100, the Fold change [20] was greater than 100 and the Fold change [21] was greater than 100. For the same compound, the Fold change [22] was greater than 100, the Fold change [23] was greater than 100 and the Fold change [24] was greater than 100. The Fold change [25] was greater than 100, the Fold change [26] was greater than 100 and the Fold change [27] was greater than 100. The Fold change [28] was greater than 100, the Fold change [29] was greater than 100 and the Fold change [30] was greater than 100. It also gave a Fold change [31] greater than 100, a Fold change [32] of 4.2 and a Fold change [33] greater than 100. The Fold change [34] was 2.8, the Fold change [35] was greater than 100 and the Fold change [36] was 42. It also gave a Fold change [37] greater than 100, a Fold change [38] of 1.1 and a Fold change [39] greater than 100. For the same compound, the Fold change [40] was greater than 100, the Fold change [41] was 12 and the Fold change [42] was greater than 100. It also gave a Fold change [43] greater than 100, a Fold change [44] greater than 100 and a Fold change [45] greater than 100. For the same compound, the Fold change [46] was greater than 100, the Fold change [47] was greater than 100 and the Fold change [48] was 39. For the same compound, the Fold change [49] was 32, the Fold change [50] was greater than 100 and the Fold change [51] was 2.4. The Fold change [52] was 42.

`NS(=O)(=O)c1ccc(NC(=O)CSc2nnc(Br)n2-c2ccc(C3CC3)c3ccccc23)c(Cl)c1` gave a Fold change [1] of 2.4, a Fold change [2] of 2.2 and a Fold change [3] of 5.2. For the same compound, the Fold change [4] was 3.9, the Fold change [5] was 6 and the Fold change [6] was greater than 100. For the same compound, the Fold change [7] was 11, the Fold change [8] was 0.7 and the Fold change [9] was 0.7. It also gave a Fold change [10] of 0.3, a Fold change [11] of 0.47 and a Fold change [12] greater than 100. For the same compound, the Fold change [13] was greater than 100, the Fold change [14] was 5.4 and the Fold change [15] was greater than 100. It also gave a Fold change [16] of 0.6, a Fold change [17] of 0.3 and a Fold change [18] of 2.6. It also gave a Fold change [19] of 2.2, a Fold change [20] of 92 and a Fold change [21] of 1.2. It also gave a Fold change [22] of 2.4, a Fold change [23] of 16 and a Fold change [24] greater than 100. It also gave a Fold change [25] of 0.9, a Fold change [26] of 32 and a Fold change [27] of 4.2. The Fold change [28] was 2.5, the Fold change [29] was 1.4 and the Fold change [30] was 1.9. The Fold change [31] was 1.3, the Fold change [32] was 3.3 and the Fold change [33] was 1.6. The Fold change [34] was 2.2, the Fold change [35] was 83 and the Fold change [36] was 0.9. The Fold change [37] was 10, the Fold change [38] was 0.9 and the Fold change [39] was greater than 100. For the same compound, the Fold change [40] was 65, the Fold change [41] was 2.5 and the Fold change [42] was 20. It also gave a Fold change [43] greater than 100, a Fold change [44] of 3.9 and a Fold change [45] of 82. For the same compound, the Fold change [46] was 18, the Fold change [47] was 16 and the Fold change [48] was 2.7. For the same compound, the Fold change [49] was 0.6, the Fold change [50] was 20 and the Fold change [51] was 1.8. It also gave a Fold change [52] of 11.
